These results are taken from ChEMBL document CHEMBL1221194, “Forward chemical genetic approach identifies new role for GAPDH in insulin signaling” (Nat Chem Biol, 2007).

Assay [1] has as its target Glyceraldehyde-3-phosphate dehydrogenase (Mus musculus) (UniProt P16858). Description: Inhibition of GAPDH in mouse 3T3L1 […] assessed as increase in Ptdlns(4, 5)P2 level by immunofluorescence method. The procedure, abridged:
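Whole 3T3-L1 cells given compound in PBS for 1 min, DMSO as control, then fixed in 4% formaldehyde. Stained with antibody to PtdIns(4,5)P2 and imaged by fluorescence microscopy (ex 488/em 510 nm). Intensity normalized to DMSO control; s.d. from 15 images over three independent experiments.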

Assay [2] concerns 3T3-L1. Description: Inhibition of conversion of Ptdlns(4, 5)P2 to PIP in GAPDH depleted mouse 3T3L1 lysate by fluorescent phosphoinositide TLC. The class given is functional. The method in brief: (§1)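 3T3-L1 lysate immunodepleted of GAPDH, run in 25 µl ammonium carbonate/DTT buffer pH 8.0 with fluorescent PtdIns(3,4,5)P3 or PtdIns(4,5)P2 substrate. Run with or without exogenous GAPDH ([…]), compound tested in the presence of GAPDH, 2 h at 25 °C. Sampled every 20 min and resolved by TLC. Hydrolyzed/total spot fluorescence; two independent experiments.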

Assay [3] concerns the target Glyceraldehyde-3-phosphate dehydrogenase (Mus musculus) (UniProt P16858). Description: Induction of GAPDH tetramer segregation into monomers in mouse 3T3L1 lysate at […] after 3 hrs by immunoprecipitation method.
Assay [4] deals with Caenorhabditis elegans. Kind of assay: inhibition of GAPDH in Caenorhabditis elegans e1370 daf-2 mutant assessed as inhibition of dauer formation relative to control. The procedure, abridged: (§2)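 C. elegans daf-2 (e1370) kept in M9 buffer with 2% E. coli OP50 culture and compound ([…]), 4 d at 25 °C. Young adult-size animals counted in solution.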
In assay [5] the target is Glyceraldehyde-3-phosphate dehydrogenase (Mus musculus) (UniProt P16858). Description: Inhibition of GAPDH in mouse 3T3L1 lysate assessed as inhibition of conversion of Ptdlns(4, 5)P2 to PIP by fluorescent phosphoinositide TLC. The method in brief: (§3)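 3T3-L1 preadipocyte lysate (5 µl) in 50 mM ammonium carbonate pH 8.0 with 2 mM DTT. Compound present, reaction started with C6-NBD6-PtdIns(3,4,5)P3 or PtdIns(4,5)P2, run 2 h at 25 °C. Products resolved by TLC on oxalate-treated silica. Hydrolyzed spot quantified as fraction of total fluorescence; s.d. from two independent experiments.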

For assay [6] the target is unchanged. Kind of assay: Inhibition of GAPDH in mouse 3T3-L1 cells assessed as 2-NBD-glucose uptake after 15 mins. The assay is classed as cell-based. The procedure, abridged: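 3T3-L1 preadipocytes grown overnight in DMEM with 10% heat-inactivated newborn calf serum, washed and held in PBS 5 min. Compound applied with 2-NBD-glucose ([…]) for 15 min at 37 °C. Cells washed, lysed in 0.1 M potassium phosphate pH 10 with 1% Triton X-100, DMSO added. Fluorescence read at ex 466/em 540 nm.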

Assay [7] is described as follows: Activation of PI3K assessed as tyrosine phosphorylation of p85 subunit.
For assay [8], the target named is Glyceraldehyde-3-phosphate dehydrogenase (Mus musculus) (UniProt P16858). Kind of assay: Inhibition of GAPDH in mouse 3T3L1 lysate assessed as inhibition of conversion of Ptdlns(3, 4, 5)P3 to PIP2 by fluorescent phosphoinositide TLC. The procedure, abridged:
as §3

Assay [9] relates to 3T3-L1. Kind of assay: Inhibition of conversion of Ptdlns(3, 4, 5)P3 to PIP2 in GAPDH depleted mouse 3T3L1 lysate by fluorescent phosphoinositide TLC. The assay is classed as functional. The procedure, abridged:
as §1

The target of assay [10] is Glyceraldehyde-3-phosphate dehydrogenase (Oryctolagus cuniculus, UniProt P46406). Kind of assay: Inhibition of rabbit GAPDH glycolytic activity. The method in brief:
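Enzyme source was purified GAPDH from rabbit muscle, assayed in vitro for its glycolytic enzymatic activity. IC50 was reported as the half-maximal inhibitory concentration.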

Assay [11] concerns the target Glyceraldehyde-3-phosphate dehydrogenase (Oryctolagus cuniculus) (UniProt P46406). Kind of assay: Induction of rabbit GAPDH tetramer segregation into monomers at 10 uM after 30 mins by SDS-PAGE. The method in brief: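 Purified rabbit muscle GAPDH was incubated with compound at 0.4, 2 or 10 µM for 30 min at 4 °C. Samples were then chemically cross-linked, resolved by SDS-PAGE and silver-stained. Tetramer and monomer bands were compared.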

The subject of assay [12] is Caenorhabditis elegans. Kind of assay: inhibition of GAPDH in Caenorhabditis elegans e1370 daf-2 mutant assessed as inhibition of dauer formation. The method in brief:
as §2

Assay [13] addresses Glyceraldehyde-3-phosphate dehydrogenase (Oryctolagus cuniculus) (UniProt P46406). Kind of assay: Inhibition of rabbit GAPDH glycolytic activity at > 50 uM.
Assay [14] concerns the target Glyceraldehyde-3-phosphate dehydrogenase (Homo sapiens, UniProt P04406). Kind of assay: Inhibition of GAPDH. The procedure, abridged: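 Purified rabbit muscle GAPDH was tested in vitro for its glycolytic enzymatic activity. The read-out was the half-maximal inhibitory concentration.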

Structures are written as SMILES. Active and inactive are the calls of the source. No cut-off for these calls is given here.

Sequence of Glyceraldehyde-3-phosphate dehydrogenase (Oryctolagus cuniculus) (P46406 whole entry, looked up): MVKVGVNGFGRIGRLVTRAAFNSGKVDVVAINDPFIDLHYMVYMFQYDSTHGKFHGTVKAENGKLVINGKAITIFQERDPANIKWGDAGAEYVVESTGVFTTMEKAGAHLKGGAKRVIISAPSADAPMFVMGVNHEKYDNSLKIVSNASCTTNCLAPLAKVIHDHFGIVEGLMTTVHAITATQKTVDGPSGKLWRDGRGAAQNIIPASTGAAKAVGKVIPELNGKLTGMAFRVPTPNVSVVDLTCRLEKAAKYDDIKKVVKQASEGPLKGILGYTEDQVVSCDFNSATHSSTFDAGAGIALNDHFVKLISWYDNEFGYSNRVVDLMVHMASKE
Sequence of Glyceraldehyde-3-phosphate dehydrogenase (Mus musculus) (P16858 whole entry): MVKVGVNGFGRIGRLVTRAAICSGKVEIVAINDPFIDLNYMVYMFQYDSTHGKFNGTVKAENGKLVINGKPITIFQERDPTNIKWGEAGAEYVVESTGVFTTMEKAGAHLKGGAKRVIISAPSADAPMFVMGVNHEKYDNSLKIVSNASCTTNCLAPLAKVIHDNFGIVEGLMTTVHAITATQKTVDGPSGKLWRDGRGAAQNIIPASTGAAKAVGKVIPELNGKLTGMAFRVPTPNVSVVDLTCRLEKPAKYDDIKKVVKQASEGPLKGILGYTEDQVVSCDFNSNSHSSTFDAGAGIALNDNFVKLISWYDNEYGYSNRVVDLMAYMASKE
Sequence of Glyceraldehyde-3-phosphate dehydrogenase (Oryctolagus cuniculus, UniProt P46406) (P46406 whole entry): as the sequence (P46406 whole entry, looked up) above
Sequence of Glyceraldehyde-3-phosphate dehydrogenase (Homo sapiens, UniProt P04406) (P04406 whole entry): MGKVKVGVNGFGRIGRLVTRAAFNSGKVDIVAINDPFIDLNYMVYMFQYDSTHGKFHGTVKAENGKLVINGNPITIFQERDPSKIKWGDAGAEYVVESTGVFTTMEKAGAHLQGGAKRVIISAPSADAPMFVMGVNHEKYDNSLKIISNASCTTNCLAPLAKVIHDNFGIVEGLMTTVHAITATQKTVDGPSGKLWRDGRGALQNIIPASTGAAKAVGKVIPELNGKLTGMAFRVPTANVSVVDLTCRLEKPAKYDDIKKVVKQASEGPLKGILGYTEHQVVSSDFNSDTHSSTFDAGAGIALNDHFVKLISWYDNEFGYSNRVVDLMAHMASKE

As to `O=C(NCCOCCOCCNc1nc(NCCc2ccc(O)c(O)c2)nc(Nc2ccccc2)n1)c1ccccc1`, the inhibition result in assay [1], in [5], in [8] and in assay [9] was “Active” throughout. Besides, the inhibition entry in assay [2] was “inactive”. The outcome in assay [3] and in assay [11] was Active. For the same compound, the inhibition is 18% in [4] and “Dose-dependent effect” in [6]. In addition, in [7], the result was inactive. Also, in assay [10], the IC50 came out at 15 µM.
With `C#CCN(C)[C@H](C)Cc1ccccc1`, in assay [11], the outcome was inactive.
Take `CCCCNc1nc(NCCOCCOCCNC(=O)c2ccccc2)nc(NCc2ccccn2)n1`: the inhibition result in assay [1], in [12], in [6], in assay [8], in assay [9] and in assay [13] was “inactive” in each case. Moreover, in assay [11], the outcome was inactive.
In the case of `NCCc1cc(O)c(O)cc1O` [OXIDOPAMINE], the inhibition entry in [6] was “inactive”. In assay [14], this compound gave an IC50 of 8 µM. For the same compound, the outcome in assay [11] was inactive.

In general, inhibition refers to the relative decrease from the control value, in per cent. As usually defined, the IC50 is the midpoint of a concentration-inhibition curve. Higher therefore signals lower potency.
